Source: ChEMBL document CHEMBL1145341, “Synthesis and biological evaluation of bisindenoisoquinolines as topoisomerase I inhibitors” (2006)
Calls of active or inactive are those of the source. The calls are words filed in the database; no cut-off is given here.

Columns and labels:
OVCAR-3 = assay: Antiproliferative activity against human OVCAR-3 cell line; type: functional
DU-145 = assay: Antiproliferative activity against human DU145 cell line; type: functional
MDA-MB-435 = assay: Antiproliferative activity against human MDA-MB-435 cell line; type: functional
HOP-62 = assay: Antiproliferative activity against human HOP62 cell line; type: functional
HCT-116 = assay: Antiproliferative activity against human HCT116 cell line; type: functional
SF-539 = assay: Antiproliferative activity against human SF539 cell line; type: functional
SN12C = assay: Antiproliferative activity against human SN12C cell line; type: functional
UACC-62 = assay: Antiproliferative activity against human UACC62 cell line; type: functional
[1] = biological target: T1, DNA topoisomerase 1 (Homo sapiens) (UniProt P11387); assay: Inhibition of human recombinant Top1-mediated DNA cleavage upto 10 uM
T1 sequence (whole entry): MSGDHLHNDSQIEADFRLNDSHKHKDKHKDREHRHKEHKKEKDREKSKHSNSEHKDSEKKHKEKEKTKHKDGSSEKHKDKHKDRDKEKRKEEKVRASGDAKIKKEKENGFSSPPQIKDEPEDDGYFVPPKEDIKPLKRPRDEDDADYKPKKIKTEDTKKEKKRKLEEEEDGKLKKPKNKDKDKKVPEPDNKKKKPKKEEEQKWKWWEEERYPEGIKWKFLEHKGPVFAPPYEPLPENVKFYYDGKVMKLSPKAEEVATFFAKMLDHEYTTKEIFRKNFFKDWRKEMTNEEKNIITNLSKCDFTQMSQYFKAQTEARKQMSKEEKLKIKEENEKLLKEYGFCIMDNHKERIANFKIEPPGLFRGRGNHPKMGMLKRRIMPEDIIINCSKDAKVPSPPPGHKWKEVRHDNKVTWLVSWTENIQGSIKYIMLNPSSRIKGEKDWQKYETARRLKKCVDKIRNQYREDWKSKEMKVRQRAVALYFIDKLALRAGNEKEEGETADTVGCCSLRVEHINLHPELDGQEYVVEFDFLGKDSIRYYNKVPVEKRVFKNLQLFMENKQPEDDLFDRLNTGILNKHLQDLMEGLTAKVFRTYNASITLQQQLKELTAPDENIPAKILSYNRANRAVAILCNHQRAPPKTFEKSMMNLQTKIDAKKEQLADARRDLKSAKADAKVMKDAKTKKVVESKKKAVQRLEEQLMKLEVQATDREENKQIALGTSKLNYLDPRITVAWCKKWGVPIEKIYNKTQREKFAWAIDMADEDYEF
Summary of the method: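 Baculovirus-purified human recombinant Top1. Substrate: 161 bp PvuII/HindIII fragment of pBluescript SK(-), 3′-end labeled with [α-32P]-dGTP by Klenow fill-in, about 50 000 dpm per reaction. Compounds up to 10 µM, 22 °C for 30 min; stopped with 0.5% SDS (final). Denaturing 16% polyacrylamide/7 M urea gels, phosphorimaging. Cleavage scored semiquantitatively (+ to ++++) against a reference indenoisoquinoline and 1 µM camptothecin.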

[2] = test system: Panel (12 tumour cell lines); assay: Net cell kill in ip dosed mouse implanted with 12 human tumor cell lines; type: functional, organism-based

Row | SMILES | GI50 (OVCAR-3) [µM] | GI50 (DU-145) [µM] | GI50 (MDA-MB-435) [µM] | GI50 (HCT-116) [µM] | Activity [1] | GI50 (HOP-62) [µM] | GI50 (SF-539) [µM] | GI50 (SN12C) [µM] | GI50 (UACC-62) [µM] | Activity [2]
1 | CN(CCCn1c2c(c3ccccc3c1=O)C(=O)c1ccccc1-2)CCCn1c2c(c3ccccc3c1=O)C(=O)c1ccccc1-2 | 1.2 |  | 1.55 |  |  |  | 1.12 | 0.589 | 2 | 
2 | CC(C)(C)OC(=O)N(CCCCN(CCCn1c2c(c3ccccc3c1=O)C(=O)c1ccccc1-2)C(=O)OC(C)(C)C)CCCn1c2c(c3ccccc3c1=O)C(=O)c1ccccc1-2 | 69.2 | 47.9 | 69.2 | 1.91 |  | 11 | 8.13 | 36.3 | 93.3 | 
3 | NCCCn1c2c(c3ccccc3c1=O)C(=O)c1ccccc1-2 | 1.38 | 0.22 | 0.78 | 0.18 |  | 0.2 | 0.25 | 0.16 | 0.26 | 
4 | O=C1c2ccccc2-c2c1c1ccccc1c(=O)n2CCCNCCn1c2c(c3ccccc3c1=O)C(=O)c1ccccc1-2 | 8.91 | 1.91 | 2.24 | 1.05 |  | 0.977 | 14.5 | 11 | 5.01 | 
5 | O=C1c2ccccc2-c2c1c1ccccc1c(=O)n2CCNCCn1c2c(c3ccccc3c1=O)C(=O)c1ccccc1-2 | > 25.1 | > 25.1 | > 25.1 | > 25.1 |  | > 25.1 | > 25.1 | > 25.1 | > 25.1 | 
6 | CC(=O)O[C@H]1C(=O)[C@@]2(C)[C@H]([C@H](OC(=O)c3ccccc3)[C@]3(O)C[C@H](OC(=O)[C@H](O)[C@@H](NC(=O)c4ccccc4)c4ccccc4)C(C)=C1C3(C)C)[C@]1(OC(C)=O)CO[C@@H]1C[C@@H]2O |  |  |  |  |  |  |  |  |  | Active
7 | O=C1c2ccccc2-c2c1c1ccccc1c(=O)n2CCCN1CCN(CCCn2c3c(c4ccccc4c2=O)C(=O)c2ccccc2-3)CC1 | > 100 | 24 | > 100 | 35.5 |  | 12.9 | > 100 | 15.5 | > 100 | 
8 | COc1cc2c3c(n(CCCNCCCNCCCn4c5c(c6cc(OC)c(OC)cc6c4=O)C(=O)c4ccccc4-5)c(=O)c2cc1OC)-c1ccccc1C3=O | 9.55 | 19.5 | 3.98 | 0.331 |  | 1.51 | 4.17 | 0.24 | 4.27 | 
9 | O=C1c2ccccc2-c2c1c1ccccc1c(=O)n2CCNCCNCCn1c2c(c3ccccc3c1=O)C(=O)c1ccccc1-2 | 1.66 | 0.182 | 1.66 | 0.029 |  | 0.032 |  | 0.178 | 0.331 | 
10 | CC[C@@]1(O)C(=O)OCc2c1cc1n(c2=O)Cc2cc3ccccc3nc2-1 [CAMPTOTHECIN] |  | 0.01 | 0.04 | 0.03 |  | 0.01 | 0.01 | 0.02 | 0.01 | 
11 | O=C1c2ccccc2-c2c1c1ccccc1c(=O)n2CCCNCCCn1c2c(c3ccccc3c1=O)C(=O)c1ccccc1-2 | 2.95 | 1 | 8.91 | 0.55 |  | 0.794 | 3.63 | 1.55 | 6.61 | 
12 | CC(C)(C)OC(=O)N(CCCn1c2c(c3ccccc3c1=O)C(=O)c1ccccc1-2)CCN(CCCn1c2c(c3ccccc3c1=O)C(=O)c1ccccc1-2)C(=O)OC(C)(C)C | 13.2 | > 50.1 | > 50.1 | 14.1 |  | 20 | > 50.1 | 39.8 | 45.7 | 
13 | CC(C)(C)OC(=O)N(CCCN(CCn1c2c(c3ccccc3c1=O)C(=O)c1ccccc1-2)C(=O)OC(C)(C)C)CCn1c2c(c3ccccc3c1=O)C(=O)c1ccccc1-2 | 21.4 | > 50.1 | > 50.1 | 22.9 |  | 22.4 | > 50.1 | > 50.1 | > 50.1 | 

Now from value to compound, other results behind:

Row | GI50 (OVCAR-3) [µM] | GI50 (DU-145) [µM] | GI50 (MDA-MB-435) [µM] | GI50 (HCT-116) [µM] | Activity [1] | SMILES | GI50 (HOP-62) [µM] | GI50 (SF-539) [µM] | GI50 (SN12C) [µM] | GI50 (UACC-62) [µM] | Activity [2]
14 | 0.032 | 0.085 | 0.126 | 0.2 |  | O=C1c2ccccc2-c2c1c1ccccc1c(=O)n2CCNCCNCCNCCNCCn1c2c(c3ccccc3c1=O)C(=O)c1ccccc1-2 | 0.977 | 0.012 |  |  | 
15 | 1.02 | < 0.01 | 0.933 | < 0.01 | Active | O=C1c2ccccc2-c2c1c1ccccc1c(=O)n2CCCNCCNCCCn1c2c(c3ccccc3c1=O)C(=O)c1ccccc1-2 | < 0.01 |  | < 0.01 | 0.052 | 
16 | 0.093 | 0.079 | 0.024 | < 0.005 | Active | O=C1c2ccccc2-c2c1c1ccccc1c(=O)n2CCNCCCNCCn1c2c(c3ccccc3c1=O)C(=O)c1ccccc1-2 | 0.339 | 0.155 | < 0.005 | 0.182 | inactive
17 | 0.269 | 0.209 | 0.813 | 0.045 |  | COc1cc2c3c(n(CCNCCCNCCn4c5c(c6cc(OC)c(OC)cc6c4=O)C(=O)c4ccccc4-5)c(=O)c2cc1OC)-c1ccccc1C3=O | 0.068 | 0.17 | 0.028 | 1.23 | 
18 | 0.074 |  | 0.107 | < 0.01 | Active | O=C1c2ccccc2-c2c1c1ccccc1c(=O)n2CCCNCCCNCCCn1c2c(c3ccccc3c1=O)C(=O)c1ccccc1-2 | < 0.01 | 0.011 | < 0.01 | 0.042 | inactive
19 | 0.88 | > 100 | 68 | 43 |  | COc1cc2c3c(n(CCCNCCCNCCCN)c(=O)c2cc1OC)-c1cc2c(cc1C3=O)OCO2 |  | > 100 | 33 | 44 | 
20 | 0.372 | 0.288 | 0.562 | 0.056 |  | O=C1c2ccccc2-c2c1c1ccccc1c(=O)n2CCCCNCCCn1c2c(c3ccccc3c1=O)C(=O)c1ccccc1-2 | 0.028 |  | 0.132 | 0.513 | 
